# In ChEMBL document CHEMBL3124806, “Imidazopyridine-fused [1,3]-diazepinones: synthesis and antiproliferative activity” (Eur J Med Chem, 2014):
# Activity calls are given as the source filed them. The rule behind the calls is not given here.
# Assays:
# CAKI-1 = experiment: Cytotoxicity against human Caki1 cells after 48 hrs by SRB assay; type: functional; conditions: CAKI-1, 48 h
# Outline: (§1)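 NCI-60 five-dose testing, 100 to 0.01 µM, under a 48 h continuous-exposure protocol. Growth estimated by SRB protein assay, read spectrophotometrically against untreated controls; IC50 derived from the dose-response.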
# [1] = molecular target: Cyclin-dependent kinase 1 (Homo sapiens) (UniProt P06493); experiment: Inhibition of human CDK1 at 10 uM
# Chain of Cyclin-dependent kinase 1 (Homo sapiens) (P06493 whole entry, looked up): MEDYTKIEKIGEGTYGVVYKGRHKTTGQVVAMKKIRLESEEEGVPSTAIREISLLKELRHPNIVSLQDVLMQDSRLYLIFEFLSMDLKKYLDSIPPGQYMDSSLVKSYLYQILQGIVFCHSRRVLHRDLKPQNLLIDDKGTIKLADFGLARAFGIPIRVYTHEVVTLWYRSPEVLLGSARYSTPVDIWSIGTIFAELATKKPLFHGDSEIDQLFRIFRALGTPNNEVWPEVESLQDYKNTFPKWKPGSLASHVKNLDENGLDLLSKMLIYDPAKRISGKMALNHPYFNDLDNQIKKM
# Outline: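 Kinase selectivity panel of 19 protein tyrosine kinases and 30 serine/threonine kinases, run by a contract lab (CEREP). Each compound was tested at a single dose of 10 μM in duplicate.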
# HCT-15 = experiment: Cytotoxicity against human HCT15 cells after 48 hrs by SRB assay; type: functional; conditions: HCT-15, 48 h; outline: as §1
# U-251 = experiment: Cytotoxicity against human U251 cells after 48 hrs by SRB assay; type: functional; conditions: U-251, 48 h
# Outline: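 NCI-60 five-dose mode on the full human tumour line panel. Concentrations ran from 100 to 0.01 µM with 48 h continuous exposure. Growth was estimated by SRB protein staining against untreated controls, and IC50 values were derived from the dose–response.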
# MDA-MB-435 = experiment: Cytotoxicity against human MDA-MB-435 cells at 5 uM by MTT assay; type: functional, cell-based; conditions: TDE = time-dependent effect
# Outline: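 MDA-MB-435 cells in DMEM/Ham's F12 (1:1) with 10% FCS, 37 °C, 5% CO2. Time course at a fixed 5 µM, incubated 8, 16, 24 or 48 h. Viability then read by MTT reduction (0.5 mg/mL, 4 h), formazan dissolved in EtOH/DMSO, absorbance at 540 nm, as percent living cells.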
# [2] = Cytotoxicity against human CAL-1 cells assessed as reduction in cell growth at 1 to 10 uM after 48 hrs by MTT assay relative to untreated control; type: functional; design: scale not given: the % may be the effect or the level left
# Outline: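 CAL1 melanoma cells grown in DMEM with 2 mM L-glutamine and 10% FCS at 37 °C, 5% CO2. Seeded at 10^4 cells/well, grown 24 h, then treated 48 h across 100–0.01 μM (compounds dissolved in medium). Read-out: 0.5 mg mL⁻¹ MTT for 4 h, crystals dissolved in EtOH/DMSO 1:1, absorbance at 540 nm.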
# [3] = read-out: LC50 (the source's name)
SMILES,GI50 (CAKI-1),TGI (CAKI-1),CC50 (CAKI-1; [3]),inhibition [1],GI50 (HCT-15),TGI (HCT-15),CC50 (HCT-15; [3]),GI50 (U-251),TGI (U-251),CC50 (U-251; [3]),Activity (MDA-MB-435),Activity [2]
C[C@@H]1NC(c2ccc(Br)cc2)=Nc2nc3ccccn3c2C1=O,3.09 µM,> 100 µM,> 100 µM,inactive,3.64 µM,> 100 µM,> 100 µM,6.64 µM,> 100 µM,> 100 µM,tde,–
C[C@@H]1NC(c2ccccc2)=Nc2nc3ccccn3c2C1=O,–,–,–,–,–,–,–,–,–,–,–,20%
